Bioassay records: PubChem, Broad Institute
In the library only some 3.5% were active in any assay of this set; here they are far more common.
FGF22 binding: binders of recombinant human FGF22 by thermal shift | Q9HCT0 | SYPRO orange fluorescence; percent of sucrose octasulfate shift, DMSO zero | activity (Tm shift, normalised), % at 9.99 µM | actives 1.5% (n = 340,000);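 active = mean Tm shift, scaled 0 neutral to 100 positive control, at about 1.3% or above, every replicate too, limit read from the data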
Target sequence (Q9HCT0 whole entry, looked up): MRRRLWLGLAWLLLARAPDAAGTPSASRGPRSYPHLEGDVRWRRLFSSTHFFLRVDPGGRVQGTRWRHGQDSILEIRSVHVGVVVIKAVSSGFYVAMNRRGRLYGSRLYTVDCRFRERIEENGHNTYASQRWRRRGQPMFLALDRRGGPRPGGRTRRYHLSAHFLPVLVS
ERAP1 inh: ERAP1 (human) enzyme inhibition; recombinant ERAP1, Leu-AMC fluorescence, 60 min; inhibition, % at 10.7 µM; Q9NZ08; AID 652197; actives 0.15% (n = 340,000);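 active = mean replicate inhibition of at least 30%, or all replicates individually reaching that 30% level; inactive = mean below 30% and not every replicate reaching it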
Cneo AK release: Cryptococcus neoformans lysis via adenylate kinase release; lysis activity, % at 15 µM; C. neoformans lysis, adenylate kinase release luminescence, 4 h; normalised: neutral wells 0, clomiphene wells 100; actives 0.2% (n = 360,000); AID 651654;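 active = mean lysis activity across replicates of at least 80%, whatever share of replicates individually reach that level; inactive = mean lysis activity below 80%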
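Assay system: log-phase C. neoformans yeast / Quantity: yeast cell density of 5 × 10^6 cells/mL / Medium: fresh YPD growth medium / Compound: single dose / Timing: static 4 h at 37 °C with compound, 1 h detection / Measured by: adenylate kinase release luminescence / Read-out: lysis from increased AK signal / Benchmarks: Clomiphene as positive lysis control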
HIV Env fusion: HIV envelope-mediated fusion inhibition; HeLa-JRFL Env/CEM21 cell fusion, luciferase; inhibition, % at 12.3 µM; actives 1.1% (n = 360,000); AID 651610;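 active = mean replicate inhibition score of at least 50 and every replicate individually at or above 50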
rRNA inh HTS: inhibitors of bacterial rRNA selective over humanized ribosomes; E. coli WT GFP vs humanized-ribosome RFP mutants, fluorescence, 24 h; hits give low values; DMSO median 0, no signal -100; GFP signal change (wild-type ribosome), % (test concentration not listed); actives 1.6% (n = 350,000); AID 720706;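 active = significant combined selectivity score with lowered wild-type GFP, culture density cut under 30%, mutant RFP and density less affected; inactive = any of these conditions unmet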
PGC1a acetyl inh: lowers PGC1a acetylation signal in U2OS cells | inhibition, % at 15.6 µM | AID 651687 | AlphaScreen anti-acetyl-lysine; with virally co-expressed GCN5 acetyltransferase | actives 0.17% (n = 350,000);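 active = every replicate shows inhibition of at least 40%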
Of the large screens only hits and unclear results are named; the others gave an inactive call; ! = a repeat was not active; [ ] = dose if it differs, or a comment.

CC(=O)c1cccc(S(=O)(=O)NC(C)C2CC3CCC2C3)c1 (stereo unspecified)	none
COc1ccc(S(=O)(=O)N2CCC(NC(=O)OCc3c(Cl)cccc3Cl)CC2)cc1	none (no result: FGF22 binding, ERAP1 inh, rRNA inh HTS)
OC(CNC1CCCc2ccccc21)COc1c(Cl)cccc1Cl (stereo unspecified)	FGF22 binding 44.5 (no result: Cneo AK release, PGC1a acetyl inh)
COc1cc(C(=O)NCC2CCCO2)ccc1OCc1ccc(Cl)cc1 (stereo unspecified)	none (no result: HIV Env fusion, PGC1a acetyl inh)
CCOC(=O)N1CCN(S(=O)(=O)c2ccc(C(=O)Nc3sc4c(c3C(=O)OC)CCN(C)C4)cc2)CC1	rRNA inh HTS -15 (no result: PGC1a acetyl inh)
COc1ccc(CNC(=O)COc2ccc(S(=O)(=O)N3CCOCC3)cc2)cc1	none (no result: PGC1a acetyl inh)
CCC(C)(C)c1ccc(OCCCC[n+]2ccccc2)c(C(C)(C)CC)c1	HIV Env fusion 77 (no result: Cneo AK release, PGC1a acetyl inh)
CC(=O)Nc1ccc(S(=O)(=O)N2CCN(c3cnn(C)c(=O)c3Cl)CC2)cc1	FGF22 binding 43
CCn1c(-c2sc(-c3ccccc3)nc2C)n[nH]c1=S	rRNA inh HTS -30 (no result: Cneo AK release, PGC1a acetyl inh)
CNC[C@@H]1OCCCC[C@H](C)Oc2ccc(NC(=O)Nc3ccc(C(F)(F)F)cc3)cc2C(=O)N([C@@H](C)CO)C[C@H]1C	none (no result: FGF22 binding, ERAP1 inh, Cneo AK release)
O=C(c1ccc(NC2=NC3CS(=O)(=O)CC3S2)cc1)N1CCN(c2ccc([N+](=O)[O-])cc2)CC1 (stereo unspecified)	none
CC(=O)c1sc(=S)n(-c2ccccc2)c1C	none (no result: ERAP1 inh, rRNA inh HTS)
CCOc1ccc(OCc2ccc(C(=O)N3CCc4ccccc4C3)o2)cc1	rRNA inh HTS -28 (no result: HIV Env fusion)
C[C@H](CO)N1C[C@H](C)[C@@H](CN(C)S(=O)(=O)c2cn(C)cn2)Oc2ncc(C3=CCCCC3)cc2C1=O	none
C[C@H](NC(=O)C[C@@H]1C[C@@H]2c3cc(NC(=O)Nc4ccc(C(F)(F)F)cc4)ccc3O[C@@H]2[C@@H](CO)O1)c1ccccc1	HIV Env fusion 81[16.7 µM]
CC(C)(C)NC(=O)CN(C(=O)CNC(=O)c1cccs1)c1ccccc1F	none (no result: PGC1a acetyl inh)
COc1ccc(C(C(=O)NC2CCCC2)N(CC2CCCO2)C(=O)Cn2nnc(-c3ccc(C)o3)n2)cc1 (stereo unspecified)	none
C[C@@H](C(O)c1ccccc1)N(C)C(=O)CCc1ccccc1 (stereo partly specified)	none
CO[C@H]1CN(C)C(=O)c2cc(NS(=O)(=O)CC(F)(F)F)ccc2OC[C@H](C)N(Cc2cccnc2)C[C@@H]1C	Cneo AK release 103 (no result: HIV Env fusion)
Brc1ccc(/C=N/n2cnnc2)s1	rRNA inh HTS -51 (no result: Cneo AK release)
COc1cccc(OCCN2CCN(c3ncnc4c3cnn4-c3ccccc3)CC2)c1	none (no result: FGF22 binding, ERAP1 inh, rRNA inh HTS, PGC1a acetyl inh)
COc1cccc(NC(=O)CN2CCN(S(=O)(=O)c3ccc(C(C)C)cc3)CC2)c1	none (no result: FGF22 binding, ERAP1 inh, HIV Env fusion, rRNA inh HTS)
CCNC(=O)N(C)C[C@H]1N[C@@](C)(C(=O)OC)[C@H]2C(=O)N(Cc3ccccc3)C(=O)[C@@H]12	none
O=C(CNC(=O)c1ccco1)Nc1cc(Cl)ccc1N1CCOCC1	none (no result: FGF22 binding, ERAP1 inh, rRNA inh HTS)
O=S(=O)(NCc1ccc2c(c1)OCO2)c1ccc(Cl)s1	none (no result: PGC1a acetyl inh)
COc1ccc2nc3cc(Cl)ccc3c(Nc3cc(CN4CCCC4)c(O)c(CN4CCCC4)c3)c2n1	PGC1a acetyl inh 72 (no result: rRNA inh HTS)
O=S(=O)(c1ccc(Cl)c(NC(=S)Nc2ccccc2N2CCOCC2)c1)N1CCOCC1	none (no result: Cneo AK release, PGC1a acetyl inh)
COc1ccc(C)cc1NC(=O)c1nn(C)c(C(=O)Nc2cc(C)ccc2OC)c1[N+](=O)[O-]	none
COC(=O)[C@]1(Cc2ccccc2)N[C@H](CN(C)C(=O)COc2ccccc2)[C@@H]2C(=O)N(C)C(=O)[C@@H]21	FGF22 binding 43 (no result: PGC1a acetyl inh)
COc1ccc2[nH]c(=O)c3c(c2c1)OC(C)(C)C=C3	HIV Env fusion 136 (no result: FGF22 binding, ERAP1 inh, rRNA inh HTS)
